Calls of active or inactive are those of the source. The rule behind the calls is not given here.
Key:
[1] = system: Jurkat; assay: Cell cycle arrest in human Jurkat E6-1 cells assessed as accumulation at G0/G1 phase at 29 uM after 24 hrs by FACS flow cytometry; type: functional
Outline: (§1)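 Jurkat E6 cells cultured in RPMI 1640 with 10% FBS at 37 °C, 5% CO2. Compounds serially diluted in medium, starting 50% above the M21 IC50. 4.0 × 10^5 cells were exposed for 24 h. Cells were washed with PBS, chicken red blood cells added as internal standard, and fixed in ice-cold EtOH. After 1 h on ice in PBS with 1 μg/mL DAPI, phase distribution was read by flow cytometry. DMSO-treated cells served as control.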

[2] = system: Jurkat; assay: Cell cycle arrest in human Jurkat E6-1 cells assessed as accumulation at S phase at 29 uM after 24 hrs by FACS flow cytometry; type: functional
Outline: (§2)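 Jurkat E6 T-lymphoblasts in RPMI 1640 with 10% FBS, 37 °C, 5% CO2. […] Chicken red blood cells were added as internal standard. Cells were fixed in ice-cold EtOH and stained with 1 μg/mL DAPI on ice for 1 h before flow cytometry of phase distribution. Vehicle control was 0.5% DMSO.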

[3] = system: HT-29; assay: Cytotoxicity against human HT-29 cells after 48 hrs by SRB assay; type: functional, cell-based; settings: HT-29, 48 h
Outline: (§3)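 NCI sulforhodamine B protocol. Cells were grown in high-glucose DMEM with 5% FBS and seeded per well at 4 × 10^3 (HT-29), 3.5 × 10^3 (M21) or 3 × 10^3 (MCF-7), then allowed 24 h to attach. Serial dilutions from 200 μM to 780 nM final were applied in DMSO <0.5% for 48 h. Cells were fixed with cold TCA (10% final) and stained with SRB, with absorbance read at 530–568 nm. Growth inhibition was computed against day-0 plates, giving the 50% inhibitory concentration. At least two experiments in triplicate, CV <10%.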

[4] = system: Jurkat; assay: Cell cycle arrest in human Jurkat E6-1 cells assessed as accumulation at G2/M phase at 29 uM after 24 hrs by FACS flow cytometry; type: functional
Outline: (§4)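 Jurkat E6 cells grown in RPMI 1640 with 10% FBS at 37 °C, 5% CO2. Compounds were serially diluted in medium starting 50% above the M21 IC50. 4.0 × 10^5 cells were exposed for 24 h, then washed and spiked with chicken red blood cells as internal standard. Cells were fixed in ice-cold ethanol, stained with 1 μg/mL DAPI on ice for 1 h, and phase distribution was read by flow cytometry. The control was 0.5% DMSO.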

[5] = system: M21; assay: Cytotoxicity against human M21 cells after 48 hrs by SRB assay; type: functional, cell-based; settings: M21, 48 h; outline: as §3
[6] = system: Jurkat; assay: Cell cycle arrest in human Jurkat E6-1 cells assessed as accumulation at G0/G1 phase at 28 uM after 24 hrs by FACS flow cytometry; type: functional; outline: as §1
[7] = system: MCF7; assay: Cytotoxicity against human MCF7 cells after 48 hrs by SRB assay; type: functional, cell-based; settings: MCF7, 48 h; outline: as §3
[8] = system: Jurkat; assay: Cell cycle arrest in human Jurkat E6-1 cells assessed as accumulation at G2/M phase at 28 uM after 24 hrs by FACS flow cytometry; type: functional; outline: as §4
[9] = system: Jurkat; assay: Cell cycle arrest in human Jurkat E6-1 cells assessed as accumulation at S phase at 28 uM after 24 hrs by FACS flow cytometry; type: functional; outline: as §2
[10] = system: Jurkat; assay: Cell cycle arrest in human Jurkat E6-1 cells assessed as accumulation at G0/G1 phase at 26 uM after 24 hrs by FACS flow cytometry; type: functional; outline: as §1
[11] = system: Jurkat; assay: Cell cycle arrest in human Jurkat E6-1 cells assessed as accumulation at S phase at 26 uM after 24 hrs by FACS flow cytometry; type: functional; outline: as §2
[12] = system: Jurkat; assay: Cell cycle arrest in human Jurkat E6-1 cells assessed as accumulation at G2/M phase at 26 uM after 24 hrs by FACS flow cytometry; type: functional; outline: as §4
[13] = system: Jurkat; assay: Cell cycle arrest in human Jurkat E6-1 cells assessed as accumulation at G2/M phase at 57 uM after 24 hrs by FACS flow cytometry; type: functional; outline: as §4
[14] = system: Jurkat; assay: Cell cycle arrest in human Jurkat E6-1 cells assessed as accumulation at S phase at 57 uM after 24 hrs by FACS flow cytometry; type: functional; outline: as §2
[15] = system: Jurkat; assay: Cell cycle arrest in human Jurkat E6-1 cells assessed as accumulation at G0/G1 phase at 57 uM after 24 hrs by FACS flow cytometry; type: functional; outline: as §1
[16] = system: Jurkat; assay: Cell cycle arrest in human Jurkat E6-1 cells assessed as accumulation at S phase at 16 uM after 24 hrs by FACS flow cytometry; type: functional; outline: as §4
[17] = system: Jurkat; assay: Cell cycle arrest in human Jurkat E6-1 cells assessed as accumulation at G0/G1 phase at 16 uM after 24 hrs by FACS flow cytometry; type: functional; outline: as §1
[18] = system: Jurkat; assay: Cell cycle arrest in human Jurkat E6-1 cells assessed as accumulation at G2/M phase at 16 uM after 24 hrs by FACS flow cytometry; type: functional; outline: as §1
[19] = system: Jurkat; assay: Cell cycle arrest in human Jurkat E6-1 cells assessed as accumulation at G2/M phase at 8.3 uM after 24 hrs by FACS flow cytometry; type: functional; outline: as §4
[20] = system: M21; assay: Induction of DNA damage response in human M21 cells assessed as phosphorylation of H2AX into gammaH2AX at IC50 after 24 hrs by DAPI staining-based immunofluorescence assay; type: functional, cell-based
Outline: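 M21 cells (1 × 10^5) on fibronectin-coated coverslips, grown 24 h, then exposed to agent for 24 h at 37 °C; 0.5% DMSO control. Fixed with 3.7% formaldehyde and permeabilized with 0.1% saponin/3% BSA. Probed with mouse anti-H2AX pS139 antibody for 2 h at room temperature. Nuclei counterstained with DAPI; nuclear γH2AX foci viewed by epifluorescence microscopy.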

[21] = system: Jurkat; assay: Cell cycle arrest in human Jurkat E6-1 cells assessed as accumulation at G0/G1 phase at 8.3 uM after 24 hrs by FACS flow cytometry; type: functional; outline: as §1
[22] = system: Jurkat; assay: Cell cycle arrest in human Jurkat E6-1 cells assessed as accumulation at S phase at 8.3 uM after 24 hrs by FACS flow cytometry; type: functional; outline: as §2
[23] = system: Jurkat; assay: Cell cycle arrest in human Jurkat E6-1 cells assessed as accumulation at S phase at 22 uM after 24 hrs by FACS flow cytometry; type: functional; outline: as §4
[24] = system: Jurkat; assay: Cell cycle arrest in human Jurkat E6-1 cells assessed as accumulation at G0/G1 phase at 22 uM after 24 hrs by FACS flow cytometry; type: functional; outline: as §1
[25] = system: Jurkat; assay: Cell cycle arrest in human Jurkat E6-1 cells assessed as accumulation at G2/M phase at 22 uM after 24 hrs by FACS flow cytometry; type: functional; outline: as §4

Compound: CCCc1ccccc1NS(=O)(=O)c1ccc(NC(=O)NCCCl)cc1
- Activity [1]: 28%
- Activity [2]: 44%
- IC50 [3]: 21 µM
- Activity [4]: 28%
- IC50 [5]: 29 µM

Compound: Cc1ccccc1OS(=O)(=O)c1cccc(NC(=O)NCCCCl)c1
- Activity [6]: 43%
- IC50 [3]: 21 µM
- IC50 [7]: 27 µM
- IC50 [5]: 29 µM
- Activity [8]: 19%
- Activity [9]: 38%

Compound: CCCc1ccccc1NS(=O)(=O)c1cccc(NC(=O)NCCCCl)c1
- Activity [10]: 44%
- IC50 [3]: 15 µM
- Activity [11]: 43%
- IC50 [7]: 18 µM
- IC50 [5]: 23 µM
- Activity [12]: 13%

Compound: O=C(NCCCCl)Nc1cccc(S(=O)(=O)Oc2ccc(O)cc2)c1
- Activity [13]: 9%
- Activity [14]: 48%
- IC50 [5]: 49 µM
- Activity [15]: 43%

Compound: CCc1ccccc1NS(=O)(=O)c1ccc(NC(=O)NCCCl)cc1
- Activity [16]: 43%
- Activity [17]: 41%
- IC50 [3]: 40 µM
- IC50 [7]: 33 µM
- IC50 [5]: 68 µM
- Activity [18]: 16%

Compound: Cc1ccccc1OS(=O)(=O)c1ccc(NC(=O)NCCCCl)cc1
- Activity [19]: 10%
- Activity [20]: Active
- Activity [21]: 20%
- IC50 [7]: 27 µM
- Activity [22]: 70%
- IC50 [5]: 25 µM

Compound: CCCc1ccccc1NS(=O)(=O)c1ccc(NC(=O)NCCCCl)cc1
- Activity [23]: 41%
- IC50 [3]: 26 µM
- IC50 [7]: 35 µM
- IC50 [5]: 38 µM
- Activity [24]: 36%
- Activity [25]: 23%

Source: ChEMBL document CHEMBL2163200, “Synthesis, biological evaluation, and structure-activity relationships of novel substituted N-phenyl ureidobenzenesulfonate derivatives blocking cell cycle progression in S-phase and inducing DNA double-strand breaks” (J Med Chem, 2012)
